Entries after “also recorded” stand apart in the source; their conditions may differ. Like-named read-outs stand apart in the source and are kept apart here.
Experiments:
[1] = tested on: pancreatic epithelioid carcinoma PANC-1; assay: cell proliferation, CCK-8 assay, PANC-1; format: cell-based; details: PANC-1 cells, 72 hours, hypoxic conditions
[2] = tested on: non-small cell lung carcinoma A549; assay: cell proliferation, CCK-8 assay, A549; format: cell-based; details: A549 cells, 72 hours, hypoxic conditions
[3] = biological target: hCA XII (Homo sapiens, UniProt O43570); assay: stopped-flow CO2 hydration assay, hCA XII; format: biochemical; details: for Ki: KI hCA XII, stopped-flow hydration assay; for SI I/XII: ratio of KI hCA I to KI hCA XII; for SI II/XII: ratio of KI hCA II to KI hCA XII
[4] = biological target: T1, hCA II (Homo sapiens, UniProt P00918); assay: stopped-flow CO2 hydration assay, hCA II; format: biochemical
Summary of the method: (§1)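 Recombinant in-house enzyme, preincubated 15 min at room temperature with inhibitor. Inhibitor stock was 0.1 mM in water, diluted down to 0.01 nM. CO₂ (1.7–17 mM) hydration was followed by stopped-flow with 0.2 mM phenol red at 557 nm, in 20 mM HEPES pH 7.5 with 20 mM Na₂SO₄, over 10–100 s. Initial rates came from six traces and were corrected for the uncatalysed rate. Ki was obtained by non-linear least squares, mean of ≥3 measurements.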

[5] = biological target: hCA I (Homo sapiens, UniProt P00915); assay: stopped-flow CO2 hydration assay, hCA I; format: biochemical
Summary of the method: as §1

[6] = biological target: hCA IX (Homo sapiens, UniProt Q16790); assay: stopped-flow CO2 hydration assay, hCA IX; format: biochemical; details: for SI I/IX: ratio of KI hCA I to KI hCA IX; for SI II/IX: ratio of KI hCA II to KI hCA IX
[7] = biological target: T1, hCA II; details: read-out: KI hCA II; stopped-flow hydration assay; values marked *; cited from earlier work
[8] = biological target: hCA VI (Homo sapiens, UniProt P23280); assay: stopped-flow CO2 hydration assay, hCA VI; format: biochemical
[9] = tested on: MDA-MB-231 cells; assay: cell proliferation assay, cell counting by flow cytometry; format: cell-based, human; details: MDA-MB-231, 72 hours, hypoxic conditions
Summary of the method: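 MDA-MB-231 cells were grown in DMEM with 10% FBS, 1% penicillin/streptomycin and 1% glutamine, kept at low passage, and held under hypoxia (1% O₂, 5% CO₂). Cells were seeded at 10.000 per well and treated in 1% FBS with increasing compound concentrations for 72 h at 37 °C. They were then detached with trypsin/2 mM EDTA and counted by flow cytometry. Counts are given as % of untreated control (mean ± SEM) with IC₅₀.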

Chain of hCA XII (O43570 25-354): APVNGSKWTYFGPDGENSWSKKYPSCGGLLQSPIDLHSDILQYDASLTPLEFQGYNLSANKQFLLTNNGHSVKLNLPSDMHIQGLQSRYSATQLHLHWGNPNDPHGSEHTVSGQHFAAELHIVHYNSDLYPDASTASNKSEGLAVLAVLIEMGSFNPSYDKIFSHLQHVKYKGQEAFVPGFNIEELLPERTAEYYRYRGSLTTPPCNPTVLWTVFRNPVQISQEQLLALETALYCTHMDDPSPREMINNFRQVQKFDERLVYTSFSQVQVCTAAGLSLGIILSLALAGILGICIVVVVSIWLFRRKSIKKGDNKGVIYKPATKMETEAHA
Chain of hCA I (P00915 whole entry): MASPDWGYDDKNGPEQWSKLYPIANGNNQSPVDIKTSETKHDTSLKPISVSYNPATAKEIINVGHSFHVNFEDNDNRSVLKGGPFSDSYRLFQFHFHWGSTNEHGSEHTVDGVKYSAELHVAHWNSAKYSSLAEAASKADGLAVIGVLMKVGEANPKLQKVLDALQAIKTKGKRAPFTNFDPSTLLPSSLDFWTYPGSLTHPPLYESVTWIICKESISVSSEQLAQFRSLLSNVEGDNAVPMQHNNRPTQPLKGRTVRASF
Chain of hCA VI (P23280 18-308): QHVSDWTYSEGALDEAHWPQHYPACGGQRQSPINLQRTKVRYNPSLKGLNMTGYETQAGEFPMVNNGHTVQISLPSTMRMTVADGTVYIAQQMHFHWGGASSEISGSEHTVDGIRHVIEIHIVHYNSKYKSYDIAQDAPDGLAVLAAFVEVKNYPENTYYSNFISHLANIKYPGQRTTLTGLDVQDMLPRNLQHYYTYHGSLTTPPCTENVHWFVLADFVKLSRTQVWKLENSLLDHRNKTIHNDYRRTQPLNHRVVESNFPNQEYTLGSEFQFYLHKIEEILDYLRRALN

Compound	antiproliferative effect [1]	antiproliferative effect [2]	Ki [3]	SI I/XII [3]	SI II/XII [3]	Ki [4]	Ki [5]	Ki [6]	SI I/IX [6]	SI II/IX [6]	Ki [7]	Ki [8]	anti-proliferative effect [9]
NS(=O)(=O)c1ccc(NC(=O)Nc2ccc(F)cc2)cc1 [SLC-0111]	ineffective	ineffective											
COCCOc1cc2ncnc(Nc3cccc(-c4cn(CCOCCOCCOCCOCCOCCNC(=S)Nc5ccc(S(N)(=O)=O)cc5)nn4)c3)c2cc1OCCOC [compound 14b, 4-(3-(17-(4-(3-((6,7-Bis(2-methoxyethoxy)quinazolin-4-yl)amino)phenyl)-1H-1,2,3-triazol-1-yl)-3,6,9,12,15-pentaoxaheptadecyl)thioureido)benzenesulfonamide]			1520 nM	28.4	6.38	9710 nM	43300 nM	4930 nM	8.79	1.97			
Cc1cn([C@H]2C[C@H](N=[N+]=[N-])[C@@H](CO)O2)c(=O)[nH]c1=O [AZT, azidothymidine, reference compound]				43.86		12.1 nM	250 nM	25.7 nM	9.73	0.47	684 nM	505 nM	
COCCOc1cc2ncnc(Nc3cccc(-c4cn(CCOCCOCCOCCNC(=O)Nc5ccc(S(N)(=O)=O)cc5)nn4)c3)c2cc1OCCOC [compound 7b, 4-(3-(2-(2-(2-(2-(4-(3-((6,7-Bis(2-methoxyethoxy)quinazolin-4-yl)amino)phenyl)-1H-1,2,3-triazol-1-yl)ethoxy)ethoxy)ethoxy)ethyl)ureido)benzenesulfonamide]			57.4 nM	628	16.6	950 nM	36100 nM	1120 nM	32.1	0.85			
COCCOc1cc2ncnc(Nc3cccc(-c4cn(CCOCCOCCOCCNC(=S)Nc5cccc(S(N)(=O)=O)c5)nn4)c3)c2cc1OCCOC [compound 8a, 3-(3-(2-(2-(2-(2-(4-(3-((6,7-Bis(2-methoxyethoxy)quinazolin-4-yl)amino)phenyl)-1H-1,2,3-triazol-1-yl)ethoxy)ethoxy)ethoxy)ethyl)thioureido)benzenesulfonamide]			72 nM	636	44.0	3170 nM	45800 nM	1920 nM	23.8	1.65			
COCCOc1cc2ncnc(Nc3cccc(-c4cn(CCOCCOCCOCCOCCOCCNC(=O)Nc5cccc(S(N)(=O)=O)c5)nn4)c3)c2cc1OCCOC [compound 12a, 3-(3-(17-(4-(3-((6,7-Bis(2-methoxyethoxy)quinazoline-4-yl)amino)phenyl)-1H-1,2,3-triazol-1-yl)-3,6,9,12,15-pentaoxaheptadecyl)ureido)benzenesulfonamide]			6400 nM	11.0	0.16	1020 nM	70100 nM	4470 nM	15.7	0.23			
C#Cc1cccc(Nc2ncnc3cc(OCCOC)c(OCCOC)cc23)c1 [ERL, erlotinib]	displayed an antiproliferative effect	displayed an antiproliferative effect									3980 nM	453 nM	mild reduction of cell proliferation; also recorded: low efficacy
COCCOc1cc2ncnc(Nc3cccc(-c4cn(CCOCCOCCOCCOCCOCCNC(=S)NCc5ccc(S(N)(=O)=O)cc5)nn4)c3)c2cc1OCCOC [compound 14c, 4-(21-(4-(3-((6,7-Bis(2-methoxyethoxy)quinazoline-4-yl)amino)phenyl)-1H-1,2,3-triazol-1-yl)-3-thioxo-7,10,13,16,19-pentaoxa-2,4-diazahenicosyl)benzenesulfonamide]			665 nM	7.48	1.52	1010 nM	4980 nM	3730 nM	1.33	0.27			
COCCOc1cc2ncnc(Nc3cccc(-c4cn(CCOCCOCCOCCNC(=S)NCc5ccc(S(N)(=O)=O)cc5)nn4)c3)c2cc1OCCOC [compound 8c, 4-(15-(4-(3-((6,7-Bis(2-methoxyethoxy)quinazolin-4-yl)amino)phenyl)-1H-1,2,3-triazol-1-yl)-3-thioxo-7,10,13-trioxa-2,4-diazapentadecyl)benzenesulfonamide]			69.7 nM	47.0	16.5	1150 nM	3280 nM	26 nM	127	44.57			

— publication PMC12243159 (RSC Medicinal Chemistry, 2025)
